Where a SMILES comes first, the peptide text is derived from it. Bridges are numbered along the chain shown (N, C = ends). Roman numbers before positions name the chains, in order. [ ]: non-standard residue; d: D form. The star is where a group is joined. Quinoxaline2carbonyl = O=C(c1cnc2ccccc2n1)*; Quinaldoyl(3-OH) = O=C(c1nc2ccccc2cc1O)*; Quinaldoyl = O=C(c1ccc2ccccc2n1)*; NMeF = CN[C@@H](Cc1ccccc1)C(=O)O; NMeL = CN[C@@H](CC(C)C)C(=O)O; X1 = O=C(c1cc(=O)c2ccccc2o1)*; NMeA = CN[C@@H](C)C(=O)O; Orn = NCCC[C@H](N)C(=O)O; Dap = NC[C@H](N)C(=O)O; Sar = CNCC(=O)O
Experiments:
Assay type in all cases: functional
HT-29 = test: Cytotoxicity against human HT29 cells after 72 hrs by SRB assay; conditions: HT-29, 72 h
Outline: (§1)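 SRB colorimetric growth assay: cells seeded at 5 × 10^3 cells/well in RPMI, grown drug-free 18 h to attach, then samples added (dissolved in DMSO–H2O 3:7) for 72 h exposure. Fixed with cold 50% TCA 60 min at 4 °C, stained with 0.4% SRB in 1% acetic acid 10 min at room temperature, washed, bound dye solubilized in Tris, absorbance read at 490 nm; GI50 derived.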

MDA-MB-231 = test: Cytotoxicity against human MDA-MB-231 cells after 72 hrs by SRB assay; conditions: MDA-MB-231, 72 h; outline: as §1
A549 = test: Cytotoxicity against human A549 cells after 72 hrs by SRB assay; conditions: A549, 72 h; outline: as §1

Which GI50 (HT-29) does the source give for CC(C)C[C@@H](C(=O)N[C@H]1CNC(=O)[C@H](Cc2ccccc2)N(C)C(=O)[C@H](CC(C)C)N(C)C(=O)[C@@H](NC(=O)[C@H](CC(C)C)N(C)C)CNC(=O)[C@H](Cc2ccccc2)N(C)C(=O)[C@H](CC(C)C)N(C)C1=O)N(C)C here?
The GI50 was 0.65 µM.

What about the GI50 (MDA-MB-231) of the same compound?
The GI50 was 0.71 µM.

And the GI50 (A549)?
The GI50 was 2.86 µM.

CC(C)C[C@@H](C(=O)N[C@H]1COC(=O)[C@H](Cc2ccccc2)N(C)C(=O)[C@H](CC(C)C)N(C)C(=O)[C@@H](NC(=O)[C@H](CC(C)C)N(C)C)COC(=O)[C@H](Cc2ccccc2)N(C)C(=O)[C@H](CC(C)C)N(C)C1=O)N(C)C was tested. Which GI50 (HT-29) did it give?
Its GI50 is 0.64 µM.

And the GI50 (MDA-MB-231)?
The GI50 was 1.23 µM.

What about the GI50 (A549) of the same compound?
Its GI50 is 2.9 µM.

With CC(C)C[C@H]1C(=O)NCCCC[C@H](NC(=O)c2ccc3ccccc3n2)C(=O)N(C)[C@@H](CC(C)C)C(=O)N(C)CC(=O)N(C)[C@@H](CC(C)C)C(=O)NCCCC[C@H](NC(=O)c2ccc3ccccc3n2)C(=O)N(C)[C@@H](CC(C)C)C(=O)N(C)CC(=O)N1C (I: Quinaldoyl-K[NMeL][Sar][NMeL] / II: Quinaldoyl-K[NMeL][Sar][NMeL]; amide I:1-II:C, I:C-II:1) as the compound, how does the GI50 (A549) read?
Its GI50 is 3.94 µM.

What does the source list for CC(C)C[C@H]1C(=O)NC[C@H](NC(=O)c2ccc3ccccc3n2)C(=O)N(C)[C@@H](CC(C)C)C(=O)NCC(=O)N(C)[C@@H](CC(C)C)C(=O)NC[C@H](NC(=O)c2ccc3ccccc3n2)C(=O)N(C)[C@@H](CC(C)C)C(=O)NCC(=O)N1C (I: Quinaldoyl-[Dap][NMeL]G[NMeL] / II: Quinaldoyl-[Dap][NMeL]G[NMeL]; amide I:1-II:C, I:C-II:1)?
GI50 (HT-29): 0.62 µM; GI50 (MDA-MB-231): 0.55 µM; GI50 (A549): 1.18 µM

How did the GI50 (HT-29) turn out when CC(C)C[C@H]1C(=O)N(C)CC(=O)N(C)[C@@H](C)C(=O)NC[C@H](NC(=O)c2ccc3ccccc3n2)C(=O)N(C)[C@@H](CC(C)C)C(=O)N(C)CC(=O)N(C)[C@@H](C)C(=O)NC[C@H](NC(=O)c2ccc3ccccc3n2)C(=O)N1C (I: Quinaldoyl-[Dap][NMeL][Sar][NMeA] / II: Quinaldoyl-[Dap][NMeL][Sar][NMeA]; amide I:1-II:C, I:C-II:1) was run?
The GI50 was 3.53 µM.

What about the GI50 (MDA-MB-231) of the same compound?
The GI50 was 5.34 µM.

Which GI50 (HT-29) does the source give for CC(C)C[C@H]1C(=O)N(C)CC(=O)N(C)[C@@H](Cc2ccccc2)C(=O)NC[C@H](NC(=O)c2ccc3ccccc3n2)C(=O)N(C)[C@@H](CC(C)C)C(=O)N(C)CC(=O)N(C)[C@@H](Cc2ccccc2)C(=O)NC[C@H](NC(=O)c2ccc3ccccc3n2)C(=O)N1C (I: Quinaldoyl-[Dap][NMeL][Sar][NMeF] / II: Quinaldoyl-[Dap][NMeL][Sar][NMeF]; amide I:1-II:C, I:C-II:1) here?
The GI50 was 4.08 µM.

What about the GI50 (A549) of the same compound?
The GI50 was 4.16 µM.

Which GI50 (HT-29) does the source give for CC(C)C[C@H]1C(=O)NC[C@H](NC(=O)c2ccc3ccccc3n2)C(=O)N(C)[C@@H](CC(C)C)C(=O)N(C)CC(=O)N(C)[C@@H](CC(C)C)C(=O)OC[C@H](NC(=O)c2ccc3ccccc3n2)C(=O)N(C)[C@@H](CC(C)C)C(=O)N(C)CC(=O)N1C (I: Quinaldoyl-[Dap][NMeL][Sar][NMeL] / II: Quinaldoyl-S[NMeL][Sar][NMeL]; amide I:1-II:C; ester I:C-II:1) here?
The GI50 was 1.23 µM.

And the GI50 (MDA-MB-231)?
Its GI50 is 1.16 µM.

And the GI50 (A549)?
The GI50 was 2.76 µM.

What does the source list for CC(C)C[C@H]1C(=O)NC[C@H](NC(=O)c2ccc3ccccc3n2)C(=O)N(C)[C@@H](CC(C)C)C(=O)N(C)CC(=O)N(C)[C@@H](CC(C)C)C(=O)NC[C@H](NC(=O)c2ccc3ccccc3n2)C(=O)N(C)[C@@H](CC(C)C)C(=O)N(C)CC(=O)N1C (I: Quinaldoyl-[Dap][NMeL][Sar][NMeL] / II: Quinaldoyl-[Dap][NMeL][Sar][NMeL]; amide I:1-II:C, I:C-II:1)?
GI50 (HT-29): 0.5 µM; GI50 (MDA-MB-231): 0.64 µM; GI50 (A549): 0.57 µM

What does the source list for CC(C)C[C@H]1C(=O)NCCC[C@H](NC(=O)c2ccc3ccccc3n2)C(=O)N(C)[C@@H](CC(C)C)C(=O)N(C)CC(=O)N(C)[C@@H](CC(C)C)C(=O)NCCC[C@H](NC(=O)c2ccc3ccccc3n2)C(=O)N(C)[C@@H](CC(C)C)C(=O)N(C)CC(=O)N1C (I: Quinaldoyl-[Orn][NMeL][Sar][NMeL] / II: Quinaldoyl-[Orn][NMeL][Sar][NMeL]; amide I:1-II:C, I:C-II:1)?
GI50 (HT-29): 2.44 µM; GI50 (MDA-MB-231): 5.8 µM; GI50 (A549): 2.94 µM

What does the source list for CC(C)C[C@H]1C(=O)NC[C@H](NC(=O)c2cnc3ccccc3n2)C(=O)N(C)[C@@H](CC(C)C)C(=O)N(C)CC(=O)N(C)[C@@H](CC(C)C)C(=O)NC[C@H](NC(=O)c2cnc3ccccc3n2)C(=O)N(C)[C@@H](CC(C)C)C(=O)N(C)CC(=O)N1C (I: Quinoxaline2carbonyl-[Dap][NMeL][Sar][NMeL] / II: Quinoxaline2carbonyl-[Dap][NMeL][Sar][NMeL]; amide I:1-II:C, I:C-II:1)?
GI50 (HT-29): 1.23 µM; GI50 (MDA-MB-231): 1.67 µM; GI50 (A549): 1.41 µM

For CC(C)C[C@H]1C(=O)NC[C@H](NC(=O)c2cc(=O)c3ccccc3o2)C(=O)N(C)[C@@H](CC(C)C)C(=O)N(C)CC(=O)N(C)[C@@H](CC(C)C)C(=O)NC[C@H](NC(=O)c2cc(=O)c3ccccc3o2)C(=O)N(C)[C@@H](CC(C)C)C(=O)N(C)CC(=O)N1C (I: X1-[Dap][NMeL][Sar][NMeL] / II: X1-[Dap][NMeL][Sar][NMeL]; amide I:1-II:C, I:C-II:1), which GI50 (HT-29) is on record?
The GI50 was 2.91 µM.

And the GI50 (MDA-MB-231)?
The GI50 was 2.31 µM.

Which GI50 (HT-29) does the source give for CC(C)C[C@H]1C(=O)NC[C@H](NC(=O)c2nc3ccccc3cc2O)C(=O)N(C)[C@@H](CC(C)C)C(=O)N(C)CC(=O)N(C)[C@@H](CC(C)C)C(=O)NC[C@H](NC(=O)c2nc3ccccc3cc2O)C(=O)N(C)[C@@H](CC(C)C)C(=O)N(C)CC(=O)N1C (I: {Quinaldoyl(3-OH)}-[Dap][NMeL][Sar][NMeL] / II: {Quinaldoyl(3-OH)}-[Dap][NMeL][Sar][NMeL]; amide I:1-II:C, I:C-II:1) here?
The GI50 was 3.43 µM.

What about the GI50 (A549) of the same compound?
Its GI50 is 2.4 µM.

Reference: ChEMBL document CHEMBL1150348, “Design and synthesis of FAJANU: a de novo C(2) symmetric cyclopeptide family” (2008)
